Legend:
[1] = Plasma concentration after intravenous aministration at 1hr, (1 mg/kg, n=3); format: ADME, organism-based; details: rat
In short: (§1)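 Rats dosed intravenously at 1 mg/kg (n = 3). Plasma drug concentrations were measured at 30 min and at 1 h (60 min) and reported in µM.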

[2] = Plasma concentration after intravenous aministration at 30 min. (1 mg/kg, n=3); format: ADME, organism-based; details: rat; in short: as §1
Coagulation factor X = Coagulation factor X (Homo sapiens, UniProt P00742); assay: Inhibitory constant against human coagulation factor Xa (fXa)
Sequence of Coagulation factor X (P00742 41-179 limits assumed): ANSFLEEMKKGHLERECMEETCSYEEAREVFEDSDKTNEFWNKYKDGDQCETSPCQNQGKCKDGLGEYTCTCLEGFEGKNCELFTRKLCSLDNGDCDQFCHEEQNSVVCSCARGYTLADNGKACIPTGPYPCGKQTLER
Sequence of Coagulation factor X (P00742 235-488 limits assumed): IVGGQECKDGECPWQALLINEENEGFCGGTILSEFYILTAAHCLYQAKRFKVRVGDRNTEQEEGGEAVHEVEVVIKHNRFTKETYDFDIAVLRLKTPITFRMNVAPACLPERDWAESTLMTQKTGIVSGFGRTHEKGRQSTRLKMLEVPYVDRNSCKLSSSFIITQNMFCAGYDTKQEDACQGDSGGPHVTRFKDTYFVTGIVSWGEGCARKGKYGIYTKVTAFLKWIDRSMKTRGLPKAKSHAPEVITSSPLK

Prothrombin = Prothrombin (Homo sapiens, UniProt P00734); assay: Inhibitory constant against human coagulation factor II (thrombin) for selectivity within coagulation cascade
Serine protease 1 = target: T1, Serine protease 1 (Bos taurus, UniProt P00760); assay: Inhibitory constant against bovine trypsin for general specificity against serine proteases
T1 sequence (P00760 whole entry): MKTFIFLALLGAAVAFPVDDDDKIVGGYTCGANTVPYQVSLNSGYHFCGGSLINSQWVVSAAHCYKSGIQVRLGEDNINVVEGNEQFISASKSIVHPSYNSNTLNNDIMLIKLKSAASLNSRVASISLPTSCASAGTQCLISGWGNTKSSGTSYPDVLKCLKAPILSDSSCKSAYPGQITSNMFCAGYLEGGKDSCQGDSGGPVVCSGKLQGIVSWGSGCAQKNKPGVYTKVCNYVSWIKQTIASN

[3] = Plasma concentration after oral aministration at 2 hr. (10 mg/kg); format: ADME, organism-based; details: rat
In short: (§2)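 Rats were dosed orally at 10 mg/kg. Plasma drug concentrations were measured at 1, 2 and 4 h and reported in µM.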

[4] = Plasma concentration after oral aministration at 1 hr. (10 mg/kg); format: ADME, organism-based; details: rat; in short: as §2
[5] = Plasma concentration after intravenous aministration at 60 min. (1 mg/kg, n=3); format: ADME, organism-based; details: rat; in short: as §1
[6] = Plasma concentration after oral aministration at 4 hr. (10 mg/kg); format: ADME, organism-based; details: rat; in short: as §2

Row | SMILES | concentration at 0.5 h [2] | Ki (Coagulation factor X) | Ki (Prothrombin) | Ki (Serine protease 1) | also measured
1 | N=C(N)c1ccc(O)c(Oc2cc(C(=O)O)cc(Oc3cccc(C4=NCCN4)c3)n2)c1 | 3 µM | – | – | – | concentration at 1 h [1]: 1.4 µM
2 | Cc1c(F)c(Oc2cccc(OC(C)C)c2)nc(Oc2cccc(C(=N)N)c2)c1F | – | 0.62 µM | 5.3 µM | 2.9 µM | –
3 | Cc1c(F)c(Oc2cccc(C(=N)N)c2)nc(Oc2cccc(C(=N)N)c2)c1F | 0.1 µM | – | – | – | –
4 | CN(C)C(=O)c1cccc(Oc2cc(C(=O)O)cc(Oc3cc(C(=N)N)ccc3O)n2)c1 | – | 0.0031 µM | 0.49 µM | 0.15 µM | –
5 | CCOC(=O)c1cccc(Oc2nc(Oc3cccc(C(=N)N)c3)c(F)c(C)c2F)c1 | – | 5.2 µM | > 5 µM | > 5 µM | –
6 | Cc1c(F)c(Oc2cccc(C(=N)N)c2)nc(Oc2ccc(Cl)c(N(C)C)c2)c1F | – | 0.5 µM | 5.3 µM | 1 µM | –

More lines, main results first:

Row | concentration at 0.5 h [2] | Ki (Coagulation factor X) | Ki (Prothrombin) | Ki (Serine protease 1) | SMILES | also measured
7 | 0.8 µM | – | – | – | N=C(N)c1cccc(Oc2cc(C(=O)O)cc(Oc3cccc(C(=N)N)c3)n2)c1 | –
8 | – | 0.013 µM | 0.65 µM | 0.16 µM | Cc1cn(-c2cccc(Oc3cc(C(=O)O)cc(Oc4cc(C(=N)N)ccc4O)n3)c2)cn1 | –
9 | – | 0.22 µM | > 5 µM | 2.8 µM | Cc1c(F)c(Oc2cccc(C(=N)N)c2)nc(Oc2cccc(C(=O)N3CCCC3)c2)c1F | –
10 | 1.9 µM | 0.006 µM | 5.1 µM | 0.52 µM | N=C(N)c1cccc(Oc2cc(C(=O)O)cc(Oc3cc(C(=N)N)ccc3O)n2)c1 | –
11 | – | 5.5 µM | > 5 µM | > 5 µM | Cc1c(F)c(Oc2cccc(N(C)C)c2)nc(Oc2cc(C(=N)N)ccc2NS(C)(=O)=O)c1F | –
12 | – | 2.2 µM | > 5 µM | 3.3 µM | Cc1c(F)c(Oc2cccc(C(=N)N)c2)nc(Oc2cccc(C(O)C(=O)N(C)C)c2)c1F (stereo not drawn) | –
13 | – | 0.82 µM | > 5 µM | 3 µM | Cc1c(F)c(Oc2cccc(C(=N)N)c2)nc(Oc2cccc(C(=O)N3CCCCC3)c2)c1F | –
14 | 1.1 µM | – | – | – | CN1CCN=C1c1cccc(Oc2cc(C(=O)O)cc(Oc3cc(C(=N)N)ccc3O)n2)c1 | concentration at 2 h [3]: 0.2 µM; concentration at 1 h [4]: 1.4 µM; concentration at 1 h [5]: 0.4 µM; concentration at 4 h [6]: 0.1 µM
15 | – | 1.3 µM | > 5 µM | 4.9 µM | Cc1c(F)c(Oc2cccc(CCC(=O)N(C)C)c2)nc(Oc2cccc(C(=N)N)c2)c1F | –
